Experimental data taken from ChEMBL document CHEMBL1123276, “Analgetic and antiinflammatory 7-aroylbenzofuran-5-ylacetic acids and 7-aroylbenzothiophene-5-ylacetic acids” (1986).

Key:
Format in all cases: functional
Rattus norvegicus [1] = assay: Anti-inflammatory activity against carrageenan-induced paw edema in female rats relative to phenylbutazone by p.o. administration.
Method in brief: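 Test agents given in saline/0.5% carboxymethylcellulose/0.4% polysorbate 80/0.9% benzyl alcohol aqueous vehicle. Rats killed 4 h after dosing, and both hindpaws excised and weighed. Potency vs phenylbutazone taken from dose-response plots of mean % weight increase of treated over untreated paw. Six rats per dose, at least four doses, linear parallel curves, analysis of variance.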

Mus musculus [2] = assay: Inhibition of phenylquinone -induced writhing in male mice by p.o. administration 20 min prior to i.p. phenylquinone (relative to aspirin).
Method in brief: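 Male mice, 18-20 g, dosed orally in the same aqueous saline/CMC/polysorbate 80/benzyl alcohol vehicle 20 min before intraperitoneal phenylquinone. Writhing observed for 10 min. Potency vs aspirin derived from dose-response curves by analysis of variance. Eight mice per dose group.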

Rattus norvegicus [3] = assay: Chronic gastrointestinal erosive activity in male rats by the oral administration was determined.
Method in brief: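 Male Cox/SD rats, 190-220 g, acclimated about 1 week. Dosed orally once daily in phosphate-buffered saline (1 mL/100 g) for 7 consecutive days, 5 rats per dose. Food withdrawn on the last dosing day. Killed one day after the last dose, with body weight recorded at start and at sacrifice. Stomach and small intestine scored blind for lesions.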

Mus musculus [4] = organism: Mus musculus; assay: Dose required for the inhibition of phenylquinone-induced writhing in male mice

SMILES: O=C(O)Cc1cc(C(=O)c2ccccc2)c2sccc2c1
- Relative potency (Rattus norvegicus [1]): 0.6
- Relative potency (Mus musculus [2]): 0.4

SMILES: O=C(O)Cc1cc2c(c(C(=O)c3ccccc3)c1)SCC2
- Relative potency (Rattus norvegicus [1]): 0.6
- Relative potency (Mus musculus [2]): <1

SMILES: O=C(O)Cc1cc(C(=O)c2ccc(Cl)cc2)c2occc2c1
- Relative potency (Rattus norvegicus [1]): 0.6
- Relative potency (Mus musculus [2]): 33.9

SMILES: CC(C(=O)O)c1cc(C(=O)c2ccc(Cl)cc2)c2occc2c1 (stereo not drawn)
- Relative potency (Rattus norvegicus [1]): 2
- Relative potency (Mus musculus [2]): 42.9

SMILES: C[S+]([O-])c1ccc(C(=O)c2cc(CC(=O)O)cc3ccoc23)cc1 (stereo not drawn)
- Relative potency (Rattus norvegicus [1]): 1.8
- Relative potency (Mus musculus [2]): 7.5

SMILES: CC(C(=O)O)c1cc(C(=O)c2ccccc2)c2occc2c1 (stereo not drawn)
- Relative potency (Rattus norvegicus [1]): 1.8
- Relative potency (Mus musculus [2]): 42.4

SMILES: O=C(O)Cc1cc(C(=O)c2ccc(Cl)cc2)c2sccc2c1
- Relative potency (Rattus norvegicus [1]): 1.5
- Relative potency (Mus musculus [2]): 7

SMILES: COc1ccc(C(=O)c2cc(CC(=O)O)cc3ccoc23)cc1
- Relative potency (Rattus norvegicus [1]): 1
- Relative potency (Mus musculus [2]): 33

SMILES: CS(=O)(=O)c1ccc(C(=O)c2cc(CC(=O)O)cc3ccoc23)cc1
- Relative potency (Mus musculus [2]): <1

SMILES: CC(C(=O)O)c1cc(C(=O)c2ccc(C=O)cc2)c2occc2c1 (stereo not drawn)
- Relative potency (Rattus norvegicus [1]): 1.3
- Relative potency (Mus musculus [2]): 45

SMILES: CSc1ccc(C(=O)c2cc(CC(=O)O)cc3c2OCC3)cc1
- Relative potency (Rattus norvegicus [1]): 0.2
- Relative potency (Mus musculus [2]): 8

SMILES: O=C(O)Cc1cc2c(c(C(=O)c3ccc(Cl)cc3)c1)OCC2
- Relative potency (Rattus norvegicus [1]): 0.8
- Relative potency (Mus musculus [2]): 7

SMILES: O=C(O)Cc1cc2c(c(C(=O)c3ccccc3)c1)OCC2
- Relative potency (Rattus norvegicus [1]): 0.7
- Relative potency (Mus musculus [2]): 0.25

SMILES: O=C(O)Cc1cc2c(c(C(=O)c3ccc(Cl)cc3)c1)SCC2
- Relative potency (Rattus norvegicus [1]): 0.6
- Relative potency (Mus musculus [2]): 0.6

SMILES: CSc1ccc(C(=O)c2cc(C(C)C(=O)O)cc3ccoc23)cc1 (stereo not drawn)
- Relative potency (Rattus norvegicus [1]): 18.6
- ED50 (Rattus norvegicus [3]): ≤ 1 mg/kg
- Relative potency (Mus musculus [2]): 25

SMILES: O=C(O)Cc1cc(C(=O)c2ccccc2)c2occc2c1
- Relative potency (Rattus norvegicus [1]): 1
- Relative potency (Mus musculus [2]): 40

SMILES: COc1ccc2c(c1)c(CC(=O)O)c(C)n2C(=O)c1ccc(Cl)cc1 [INDOMETHACIN]
- Relative potency (Rattus norvegicus [1]): 16
- ED50 (Rattus norvegicus [3]; Rattus norvegicus, po): 3 mg/kg
- Relative potency (Mus musculus [2]): 60
- ED50 (Mus musculus [4]): 1.16 mg/kg

SMILES: CSc1ccc(C(=O)c2cc(CC(=O)O)cc3ccoc23)cc1 [TIFURAC]
- Relative potency (Rattus norvegicus [1]): 3
- ED50 (Rattus norvegicus [3]; Rattus norvegicus, po): ≥ 90 mg/kg
- Relative potency (Mus musculus [2]): 57
- ED50 (Mus musculus [4]): 1.2 mg/kg

SMILES: Cc1cc(CC(=O)O)n(C)c1C(=O)c1ccc(Cl)cc1 [ZOMEPIRAC]
- ED50 (Rattus norvegicus [3]; Rattus norvegicus, po): 10 mg/kg
- Relative potency (Mus musculus [2]): 40
- ED50 (Mus musculus [4]): 1.75 mg/kg
